# According to ChEMBL document CHEMBL1137088, “Distamycin analogues with enhanced lipophilicity: synthesis and antimicrobial activity” (2004):
# “And” between values parts separate entries of the source, which are not always exact repeats. Identical values can stand only once. The source made the active and inactive calls. No cut-off for these calls is given here.
# Key:
# [1] = system: Enterococcus faecalis; experiment: Antibacterial activity against Streptococcus faecalis NCTC 775 strain.; format: functional
# [2] = system: Enterobacter cloacae; experiment: Antibacterial activity against Enterobacter cloacae NCTC 10005 strain.; format: functional, organism-based
# [3] = Antifungal activity against Candida albicans NCPF 3179 strain; na = not active; format: functional
# [4] = system: Klebsiella aerogenes; experiment: Antibacterial activity against Klebsiella aerogenes WRL CN 345 strain; na = not active; format: functional, organism-based
# [5] = system: Escherichia coli; experiment: Antibacterial activity against Escherichia coli NCTC 9001 strain.; format: functional, organism-based
# [6] = system: Staphylococcus aureus; experiment: Antibacterial activity against MRSA PHLS M1 strain; na = not active; format: functional, organism-based
# [7] = system: Staphylococcus aureus; experiment: Antibacterial activity against Staphylococcus aureus NCTC 6571 strain.; format: functional
# [8] = system: Mycolicibacterium fortuitum; experiment: Antibacterial activity against Mycobacterium fortuitum NCTC 10394 strain; na = not active; format: functional, organism-based
# [9] = system: Proteus vulgaris; experiment: Antibacterial activity against Proteus vulgaris NCTC 4175 strain.; format: functional
# [10] = system: Aspergillus nidulans; experiment: Antifungal activity against Aspergillus nidulans CABI 0160037 strain; na = not active; format: functional
# [11] = system: Aspergillus niger; experiment: Antifungal activity against Aspergillus niger IMI17454 strain; na = not active; format: functional
# [12] = system: Klebsiella aerogenes; experiment: Antibacterial activity against Klebsiella aerogenes WRL CN 345 strain.; format: functional, WRL CN 375
# [13] = system: Aspergillus niger; experiment: Antifungal activity against Aspergillus niger IMI17454 strain.; format: functional
# [14] = system: Escherichia coli; experiment: Antibacterial activity against Escherichia coli NCTC 9001 strain; format: functional
# [15] = system: Mycolicibacterium fortuitum; experiment: Antibacterial activity against Mycobacterium fortuitum NCTC 10394 strain.; format: functional
# [16] = Antibacterial activity against Enterobacter cloacae NCTC 10005 strain; format: functional
# [17] = system: Staphylococcus aureus; experiment: Antibacterial activity against methicillin-resistant Staphylococcus aureus (MRSA) PHLS M1 strain.; format: functional
# Outline: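 Read-out is the minimum inhibitory concentration, reported in µM. Amoxycillin is tested alongside as the reference antibiotic.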
# [18] = system: Candida albicans; experiment: Antifungal activity against Candida albicans NCPF 3179 strain.; format: functional
# [19] = system: Aspergillus nidulans; experiment: Antifungal activity against Aspergillus nidulans CABI 0160037 strain; format: functional
# [20] = system: Staphylococcus aureus; experiment: Antibacterial activity against Staphylococcus aureus NCTC 6571 strain; na = not active; format: functional, organism-based
# [21] = system: Enterococcus faecalis; experiment: Antibacterial activity against Streptococcus faecalis NCTC 775 strain; na = not active; format: functional, organism-based
# [22] = Antibacterial activity against Proteus vulgaris NCTC 4175 strain; na = not active; format: functional
# [23] = system: Staphylococcus aureus; experiment: Antibacterial activity against MRSA PHLS M1 strain; format: functional
# [24] = system: Enterococcus faecalis; experiment: Antibacterial activity against Streptococcus faecalis NCTC 775 strain=; format: functional
# [25] = system: Mycolicibacterium fortuitum; experiment: Antibacterial activity against Mycobacterium fortuitum NCTC 10394 strain=; format: functional
# [26] = Klebsiella aerogenes, WRL CN 375, read-out: MIC
# [27] = Aspergillus niger, read-out: MIC
# [28] = Candida albicans, read-out: MIC
Structure (SMILES),MIC [2],MIC [3],MIC [5],MIC [6],MIC [7],MIC [8],MIC [10],MIC [21],MIC [22],MIC [1] [µM],MIC [9] [µM],"MIC [12, 26] [µM]","MIC [13, 27] [µM]",MIC [14],MIC [15] [µM],MIC [16] [µM],MIC [17] [µM],"MIC [18, 28] [µM]",MIC [19] [µM],also measured
Cc1sc(NC(=O)c2cc(NC=O)cn2C)cc1C(=O)Nc1cc(C(=O)NCCCN(C)C)n(C)c1,–,–,–,–,39.8 µM,–,–,–,–,79.6,79.6,159,159,159 µM,159,159,159,159,159,–
CC(C)n1cc(NC(=O)c2cc(NC=O)cn2C)cc1C(=O)Nc1cc(C(=O)NCCCN(C)C)n(C)c1,inactive,inactive,inactive,–,–,inactive,inactive,–,–,157,157,39.1,157,–,–,–,157,–,–,MIC [20]: inactive
CCn1cc(NC(=O)c2nc(NC(=O)c3nc(NC=O)cn3CC)cn2CC)nc1C(=O)NCCCN(C)C,inactive,inactive,inactive,inactive,19 µM,inactive,inactive,inactive,inactive,–,–,–,–,–,–,–,–,–,–,MIC [4]: inactive; MIC [11]: inactive
CC(=O)Nc1nc(C(=O)Nc2cc(C(=O)Nc3cc(C(=O)NCCCN(C)C)n(C)c3)n(C)c2)c(C(C)C)s1,–,–,–,–,70 µM,–,–,–,–,74.5,149,149,149,149 µM,74.6,149,149,74.6,–,–
COc1cccc(C(=O)Nc2nc(C(=O)Nc3cc(C(=O)Nc4cc(C(=O)NCCCN(C)C)n(C)c4)n(C)c3)c(C(C)C)s2)c1,–,–,–,–,32.7 µM,–,–,–,–,32.7,65.5,32.7,131,65.5 µM,65.5,131,32.7,131,131,–
CC(C)CCn1cc(NC(=O)c2cc(NC=O)cn2C)cc1C(=O)Nc1cc(C(=O)NCCCN2CCOCC2)n(C)c1,inactive,inactive,inactive,–,–,inactive,inactive,inactive,inactive,–,–,–,70.6,–,–,–,70.6,–,–,MIC [4]: inactive; MIC [20]: inactive
CC(=O)Nc1nc(C(=O)Nc2cc(C(=O)Nc3nc(C(=O)NCCCN(C)C)c(C(C)C)s3)n(C)c2)c(C(C)C)s1,–,–,–,–,4.3 µM,–,–,–,–,4.3,69.8,69.8,4.3,70 µM,17.5,69.8,4.3,34.9,–,–
CC(=O)Nc1cc(C(=O)Nc2cc(C(=O)Nc3cc(C(=O)NCCCN(C)C)n(C)c3)c(C)s2)n(C)c1,–,–,–,–,78.5 µM,–,–,inactive,–,–,156,156,156,156 µM,38.9,156,156,156,38.9,–
CC(C)n1cc(NC(=O)c2cc(NC=O)cn2C)cc1C(=O)Nc1cc(C(=O)NCCCN2CCCC2)n(C)c1,–,inactive,–,–,150 µM,–,–,–,–,75.2,150,37.6,150,inactive,150,75.2,75.2,–,150,–

# Now from value to compound, other results behind:
MIC [2],MIC [3],MIC [5],MIC [6],MIC [7],MIC [8],MIC [10],MIC [21],MIC [22],Structure (SMILES),MIC [1] [µM],MIC [9] [µM],"MIC [12, 26] [µM]","MIC [13, 27] [µM]",MIC [14],MIC [15] [µM],MIC [16] [µM],MIC [17] [µM],"MIC [18, 28] [µM]",MIC [19] [µM],also measured
inactive,inactive,inactive,inactive,10 µM,inactive,inactive,–,–,CN(C)CCCNC(=O)c1cc(NC(=O)c2cc(NC(=O)c3cc(NC=O)cn3C)cn2C)cn1C,0.31,164,–,–,–,–,–,–,–,–,MIC [4]: inactive; MIC [11]: inactive
–,inactive,–,inactive,140 µM,–,–,–,–,CC(C)CCn1cc(NC(=O)c2cc(NC=O)cn2C)cc1C(=O)Nc1cc(C(=O)NCCCN2CCN(C)CC2)n(C)c1,69.3,140,140,140,140 µM,69.3,140,–,–,69.3,–
inactive,inactive,inactive,inactive,–,inactive,inactive,inactive,inactive,CC(C)n1cc(NC(=O)c2cc(NC=O)cn2C)cc1C(=O)Nc1cc(C(=O)NCCCN2CCOCC2)n(C)c1,–,–,–,–,–,–,–,–,–,–,MIC [4]: inactive; MIC [20]: inactive; MIC [11]: inactive
inactive,inactive,inactive,inactive,156 µM (not active),inactive,inactive,inactive,–,CC(=O)Nc1cc(C(=O)Nc2cc(C(=O)Nc3cc(C(=O)NCCCN(C)C)n(C)c3)n(C)c2)c(C)s1,–,156,156,156,–,–,–,–,–,–,–
inactive,–,inactive,–,15.9 µM,–,–,–,inactive,COc1ccc(CC(=O)Nc2cc(C(=O)Nc3cc(C(=O)Nc4cc(C(=O)NCCCN(C)C)n(C)c4)n(CCC(C)C)c3)n(C)c2)cc1,15.9,–,15.9,15.9,–,15.9,–,–,15.9,15.9,MIC [23]: 63.6 µM
–,–,–,inactive,1200 µM,–,–,inactive,–,Cn1cc(NC(=O)c2cc(NC(=O)c3cc(NC=O)cn3C)cn2C)cc1C(=O)NCCCN1CCCC1,–,157,157,157,157 µM,78.5,157,–,157,157,–
inactive,inactive,inactive,inactive,69.8 µM,–,–,–,inactive,COc1cccc(C(=O)Nc2cc(C(=O)Nc3cc(C(=O)Nc4cc(C(=O)NCCCN(C)C)n(C)c4)n(C)c3)n(C)c2)c1,–,–,140,140,–,–,–,–,–,69.8,MIC [24]: 140 µM; MIC [25]: 140 µM
inactive,–,inactive,inactive,–,inactive,inactive,inactive,–,Cc1sc(NC=O)cc1C(=O)Nc1cc(C(=O)Nc2cc(C(=O)NCCCN(C)C)n(C)c2)n(C)c1,–,79.6,–,–,–,–,–,–,159,–,MIC [4]: inactive; MIC [20]: inactive; MIC [11]: inactive
inactive,–,inactive,inactive,–,inactive,inactive,inactive,inactive,CC(=O)Nc1cc(C(=O)Nc2cc(C(=O)Nc3cc(C(=O)NCCCN(C)C)n(C)c3)n(C(C)C)c2)n(C)c1,73.5,153,153,–,–,147,–,–,153,–,MIC [12]: 147 µM; MIC [13]: 153 µM and 73.5 µM; MIC [20]: inactive; MIC [18]: 147 µM
